Experimental findings from ChEMBL document CHEMBL5149984, “Discovery of HN37 as a Potent and Chemically Stable Antiepileptic Drug Candidate” (J Med Chem, 2021) are described below.

Where only a bound is given, the exact number is not on record here.

Series [1] is filed under the species Mus musculus. Put plainly: Anticonvulsant activity in C57BL/6 mouse 6 Hz seizure model at 32 mA measured after 1 hr. It counts as functional.
For series [2], the species on record is Mus musculus. Put plainly: Anticonvulsant activity in Kunming mouse assessed as reduction in Sc-PTZ induced seizure after 1 hr. Format: functional. The method in brief:
(§1)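 sc-PTZ test in male KM mice. Compound suspended in 0.5% CMC-Na and given orally 1 h before PTZ (freshly dissolved in normal saline, 100 mg/kg). Protection against clonic seizures scored; ED50 by nonlinear regression.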

For series [3], the species on record is Mus musculus. Put plainly: Anticonvulsant activity in C57BL/6 mouse 6 Hz seizure model at 44 mA measured after 1 hr. It counts as functional.
Series [4] in a line: Neurotoxicity in po dosed Kunming mouse assessed as motor impairment after 1 hr by rotarod test. It counts as toxicity, organism-based. The note with it: in vivo, po, 1 h. In short, it runs like this:
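Male KM mice dosed intragastrically with compound freshly suspended in 0.5% CMC-Na. Rotarod performance scored 1 h after dosing as the fraction of animals showing motor impairment. Fisher's exact test versus vehicle; TD50 from nonlinear dose−response fit.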
A general note: The rotarod test checks motor coordination on a turning rod.

Series [5] is filed under the species Mus musculus. The experiment in a line: Anticonvulsant activity in Kunming mouse assessed as reduction in MES-induced seizure after 1 hr. Format: functional. In short, it runs like this: (§2)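 MES test in male KM mice. Compounds freshly suspended in 0.5% CMC-Na and given by gavage at 20 mL/kg; 160 V stimulus through ear clips. Protection scored as absence of hindlimb tonic extension; time course at 0.25, 0.5, 1 and 2 h, otherwise tested at 1 h. ED50 from dose−response by nonlinear regression; Fisher's exact test versus vehicle.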

Series [6] deals with Potassium voltage-gated channel subfamily KQT member 2 (Rattus norvegicus) (UniProt O88943). The experiment in a line: Agonist activity at rat Kv7.2 channel expressed in CHO cells assessed as amplitude change of outward current at 10 uM by whole cell patch clamp based electrophysiological method. Particulars: filed as agonist. In short, it runs like this:
(§3)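 Rat KCNQ2 cotransfected with EGFP plasmid by Lipofectamine 3000 into CHO cells (DMEM/F12, 10% FBS; split 24 h before transfection). Whole-cell recording at room temperature. Pipette: 145 mM KCl, 1 mM MgCl2, 5 mM EGTA, 10 mM HEPES, 5 mM MgATP, pH 7.3. Bath, constantly perfused: 140 mM NaCl, 5 mM KCl, 2 mM CaCl2, 1.5 mM MgCl2, 10 mM glucose, 10 mM HEPES, pH 7.4. Signals filtered at 1 kHz. Compound at 10 μM. I/I0 is outward current amplitude with over without compound. ΔV1/2 is the shift in V1/2 from Boltzmann fits of activation curves. Mean ± SEM.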
(In patch-clamp work, channel activity is measured electrically.)

The target is the same in series [7]. Put plainly: Agonist activity at rat Kv7.2 channel expressed in CHO cells assessed as shift of half voltage of maximal activation at 10 uM by whole cell patch clamp based electrophysiological method. Particulars: filed as agonist. The method in brief:
as §3

Series [8] deals with Mus musculus. Put plainly: Anticonvulsant activity in pentylenetetrazol induced Kunming mouse model of seizure at 30 mg/kg, po after 1 hr. It counts as functional. In short, it runs like this: as §1
For series [9], the system named is Mus musculus. The experiment in a line: Anticonvulsant activity in MES induced Kunming mouse model of seizure at 30 mg/kg, po after 1 hr. It counts as functional. In short, it runs like this:
as §2

One may read the ED50 as the dose at which the effect has come halfway, by size or by number of responders.

Chain of Potassium voltage-gated channel subfamily KQT member 2 (Rattus norvegicus) (O88943 whole entry, the tested form may be a part): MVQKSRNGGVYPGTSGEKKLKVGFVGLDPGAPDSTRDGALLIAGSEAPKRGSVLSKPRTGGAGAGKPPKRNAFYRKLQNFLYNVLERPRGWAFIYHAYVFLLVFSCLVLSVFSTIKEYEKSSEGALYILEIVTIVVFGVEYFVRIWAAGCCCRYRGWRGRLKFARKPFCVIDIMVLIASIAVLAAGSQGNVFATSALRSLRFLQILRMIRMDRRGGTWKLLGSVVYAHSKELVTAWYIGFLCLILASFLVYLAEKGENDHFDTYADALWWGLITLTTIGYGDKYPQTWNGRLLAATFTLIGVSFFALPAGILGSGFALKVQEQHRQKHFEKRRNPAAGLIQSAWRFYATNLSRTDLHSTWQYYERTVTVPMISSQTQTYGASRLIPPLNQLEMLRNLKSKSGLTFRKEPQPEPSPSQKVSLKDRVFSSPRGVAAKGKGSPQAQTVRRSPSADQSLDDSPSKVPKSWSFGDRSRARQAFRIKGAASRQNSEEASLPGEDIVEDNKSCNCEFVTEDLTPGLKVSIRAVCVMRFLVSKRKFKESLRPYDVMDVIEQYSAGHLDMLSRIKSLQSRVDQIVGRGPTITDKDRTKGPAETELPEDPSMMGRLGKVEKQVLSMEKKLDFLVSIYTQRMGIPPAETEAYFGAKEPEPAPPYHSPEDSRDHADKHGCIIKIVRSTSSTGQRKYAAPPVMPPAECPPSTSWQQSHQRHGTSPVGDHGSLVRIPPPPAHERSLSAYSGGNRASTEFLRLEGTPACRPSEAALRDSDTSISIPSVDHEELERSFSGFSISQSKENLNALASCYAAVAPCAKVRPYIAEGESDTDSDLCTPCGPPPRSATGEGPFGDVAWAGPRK

Take `CC[C@H](C(N)=O)N1CCCC1=O` [LEVITIRACETAM]: the 50% effective dose (ED50) in the series listed under Mus musculus [1] is 41.5 mg/kg; in the series listed under Mus musculus [2] it was over 500 mg/kg; in the series listed under Mus musculus [3], 376 mg/kg; in the series listed under Mus musculus [5], over 500 mg/kg. The Activity in series [4] was over 500 mg/kg.
With `C#CCN(Cc1ccc(F)cc1)c1ccc(NC(=O)OC)c(OC(F)(F)F)c1`, the Activity is 1.24 in [6] and -13.2 mV in series [7].
Taken in the same sequence, the figures for `C#CCN(Cc1ccc(F)cc1)c1ccc(NC(=O)OCc2ccccc2)cc1` were 2.09 and -11.5 mV.
Take `CC1(C)O[C@@H]2[C@@H](CO[C@@]3(COS(N)(=O)=O)OC(C)(C)O[C@@H]23)O1` [TOPIRAMATE]: the median effective dose (ED50) in the series filed under Mus musculus [1] is over 500 mg/kg; in the series filed under Mus musculus [2], over 200 mg/kg; in the series filed under Mus musculus [3], over 500 mg/kg; in the series filed under Mus musculus [5] it was 35.5 mg/kg. The Activity in series [4] is 379.2 mg/kg.
On to `C#CCN(Cc1cccc(OC)c1)c1ccc(NC(=O)OC)cc1`, for which the values for the Activity in series [6] and in series [7] were 2.72 and -12.5 mV, respectively.
Taken in the same sequence, the figures for `C#CCN(Cc1ccc(F)cc1)c1ccc(NC(C)=O)cc1` were 1.8 and -6.09 mV.
`C#CCN(Cc1ccc(F)c(F)c1)c1ccc(NC(=O)OC)cc1`: the Activity in series [6] was 2.52; in series [7], -14.9 mV.
With `C#CCN(Cc1ccc(Br)cc1)c1ccc(NC(=O)OC)cc1`, the Activity in series [6] was 3.75; in series [7], -25.1 mV.
Taken in the same sequence, the figures for `C#CCN(Cc1ccc(F)cc1)c1ccc(NC(=O)OC)c(C(F)(F)F)c1` were 1.42 and -10.4 mV.
With `C#CCN(Cc1ccc(F)cc1)c1ccc(NC(=O)OC)c(C)c1`, the Activity in [6] is 4.8; in [7], -23.3 mV.
In the case of `C#CCN(Cc1ccc(F)cc1)c1ccc(NC(=O)OC)c(Cl)c1`, the values for the Activity in series [6] and in series [7] were 1.09 and -7.06 mV, respectively.
Consider `C#CCN(Cc1ccc(F)cc1)c1ccc(NC(=O)OC(C)(C)C)cc1`, for which the Activity in series [6] is 1.05; in series [7] it was -19.4 mV.
In the case of `C#CCN(Cc1ccc(F)cc1)c1ccc(F)c(NC(=O)OC)c1`, the values for the Activity in [6] and in series [7] were 2.75 and -18.7 mV, respectively.
On to `C#CCN(Cc1ccc(F)cc1)c1ccc(NC(=O)OC)c(F)c1`, for which the figures for the Activity in [6] and in series [7] were 2.09 and -22 mV, respectively.
For the compound `C#CCN(Cc1ccc(F)cc1)c1ccc(NC(=O)OCC)c(N)c1`, the Activity in series [6] was 1.53; in [7] it was -47.9 mV.
Consider `C#CCN(Cc1ccc(F)cc1)c1ccccc1NC(=O)OC`, for which the Activity in series [6] came out at 0.95.
Consider `C#CCN(Cc1ccc(F)cc1)c1ccc(NC(=O)OC)cc1`, for which the Activity with Mus musculus [8] is 60%; in series [6], 3.27; in the series on Mus musculus [9], 50%; in [7], -24.2 mV.
With `C#CCN(Cc1ccc(F)cc1)c1ccc(NC(=O)OCC(C)C)cc1`, the Activity is 1.23 in [6] and -14.3 mV in series [7].
On the same counts, the results for `C#CCN(Cc1ccc(F)cc1)c1ccc(NC(=O)OCC2COC(C)(C)O2)cc1` (stereo not drawn) are 2.11 and -3.95 mV.
On the same counts, the results for `C#CCN(Cc1ccc(F)cc1)c1ccc(NC(=O)OC)c(C#N)c1` are 0.52 and -5.1 mV.
On the same counts, the results for `C#CCN(Cc1cccc(F)c1)c1ccc(NC(=O)OC)cc1` are 2.33 and -21.1 mV.
Take `C#CCN(Cc1ccc(F)cc1)c1ccc(NC(=O)OC)cc1F`: the Activity was 1.39 in [6] and -9.06 mV in series [7].
For `C#CCN(Cc1ccc(C)cc1)c1ccc(NC(=O)OC)cc1`, the Activity was 1.05 in series [6] and -5.77 mV in series [7].
Taken in the same sequence, the figures for `C#CCN(Cc1ccccc1F)c1ccc(NC(=O)OC)cc1` were 2.31 and -7.6 mV.
Taken in the same sequence, the figures for `C#CCN(Cc1ccc(F)cc1)c1c(C)cc(NC(=O)OC)cc1C` were 0.72 and 13.5 mV.
Taken in the same sequence, the figures for `C#CCN(Cc1ccc(F)cc1)c1ccc(NC(=O)OC)cc1Cl` were 1.19 and -2.06 mV.
For `C#CCN(Cc1ccc(F)cc1)c1cccc(NC(=O)OC)c1`, the results for the Activity in series [6] and in [7] were 1.65 and 3.6 mV, respectively.
On the same counts, the results for `C#CCN(Cc1ccc(F)c(C(F)(F)F)c1)c1ccc(NC(=O)OC)cc1` are 1.33 and -15.6 mV.
On the same counts, the results for `C#CCN(Cc1ccc(F)cc1)c1ccc(NC(=O)OCC=C)cc1` are 1.01 and -14.5 mV.
Take `C#CCN(Cc1ccccc1Cl)c1ccc(NC(=O)OC)cc1`: the figures for the Activity in series [6] and in [7] were 2.29 and -16.5 mV, respectively.
Taken in the same sequence, the figures for `C#CCN(Cc1ccc(F)cc1)c1ccc(NC(=O)OCC)cc1` were 1.99 and -7.26 mV.
Taken in the same sequence, the figures for `C#CCN(Cc1ccc(F)cc1)c1ccc(NC(=O)OC)cc1C` were 1.4 and -3.42 mV.
On to `C#CCN(Cc1ccc(F)cc1)c1ccc(NC(=O)OC)cc1C#N`, for which the Activity in series [6] is 1.94; in series [7], -9.62 mV.
